Source: ChEMBL document CHEMBL1133891, “Substituted 4-phenyl-2-(phenylcarboxamido)-1,3-thiazole derivatives as antagonists for the adenosine A(1) receptor” (Bioorg Med Chem Lett, 2001)

How the values were obtained:
Adenosine receptor A1 = molecular target: T1, Adenosine receptor A1 (Rattus norvegicus, UniProt P25099); experiment: Displacement of [3H]DPCPX from Adenosine A1 receptor of rat cortical membrane
T1 sequence (P25099 whole entry): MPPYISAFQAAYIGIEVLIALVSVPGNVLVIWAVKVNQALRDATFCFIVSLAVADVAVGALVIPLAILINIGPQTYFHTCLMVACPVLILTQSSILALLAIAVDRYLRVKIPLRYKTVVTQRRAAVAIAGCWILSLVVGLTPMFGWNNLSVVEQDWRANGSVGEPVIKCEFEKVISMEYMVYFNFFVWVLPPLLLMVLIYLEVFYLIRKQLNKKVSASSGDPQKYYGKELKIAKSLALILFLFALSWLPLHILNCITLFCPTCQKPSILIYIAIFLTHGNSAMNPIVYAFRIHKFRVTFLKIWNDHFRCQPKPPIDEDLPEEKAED
In short: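 Competition binding on rat brain cortex membranes, displacing the A1 radioligand [3H]DPCPX. Displacement experiments run without GTP.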

[1] = molecular target: T2, Adenosine receptor A3 (Homo sapiens) (UniProt P0DMS8); experiment: Percent displacement of [125I]-AB MECA from human Adenosine A3 receptor expressed in HEK 293 cells at 1 uM; type: cell-based; conditions: HEK293
T2 sequence (whole entry): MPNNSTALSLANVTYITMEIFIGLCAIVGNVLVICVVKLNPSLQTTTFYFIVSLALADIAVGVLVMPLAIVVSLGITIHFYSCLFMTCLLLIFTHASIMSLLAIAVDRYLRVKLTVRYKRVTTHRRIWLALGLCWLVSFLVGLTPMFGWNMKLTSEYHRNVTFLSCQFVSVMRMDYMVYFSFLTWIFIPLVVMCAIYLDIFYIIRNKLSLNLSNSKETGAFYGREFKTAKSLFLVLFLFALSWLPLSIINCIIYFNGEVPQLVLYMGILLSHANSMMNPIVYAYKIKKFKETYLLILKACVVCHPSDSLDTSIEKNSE

[2] = molecular target: Adenosine receptor A2a (Rattus norvegicus) (UniProt P30543); experiment: Percent displacement of [3H]ZM-241385 from A2A receptor in rat striatal membrane at 10 uM; type: cell membranes; conditions: Striatum
Adenosine receptor A2a (Rattus norvegicus), sequence (P30543 whole entry): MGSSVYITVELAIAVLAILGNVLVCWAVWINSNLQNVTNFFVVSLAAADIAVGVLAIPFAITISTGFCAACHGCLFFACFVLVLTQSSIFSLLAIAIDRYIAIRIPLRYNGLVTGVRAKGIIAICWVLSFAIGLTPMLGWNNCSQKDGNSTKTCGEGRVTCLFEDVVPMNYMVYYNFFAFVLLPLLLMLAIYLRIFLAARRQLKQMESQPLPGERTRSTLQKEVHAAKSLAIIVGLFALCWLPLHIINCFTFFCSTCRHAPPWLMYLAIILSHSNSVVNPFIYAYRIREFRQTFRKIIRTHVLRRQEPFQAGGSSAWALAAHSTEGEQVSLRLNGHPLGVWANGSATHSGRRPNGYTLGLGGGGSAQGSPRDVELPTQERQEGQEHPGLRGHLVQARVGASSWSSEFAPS

SMILES | Ki (Adenosine receptor A1) [nM] | Displacement [1] [%] | Displacement [2] [%]
O=C(Nc1nc(-c2ccccc2)cs1)c1cccc(Cl)c1 | 86 | 42 | 3
O=C(Nc1nc(-c2ccccc2)cs1)c1ccc(Cl)cc1Cl | 58 | 22 | 17
O=C(Nc1nc(-c2ccccc2)cs1)c1ccccc1 | 39 | 42 | 21
O=C(Nc1nc(-c2ccccc2)cs1)c1ccc(C(F)(F)F)cc1 | 165 | 18 | 0
O=C(Nc1nc(-c2ccccc2)cs1)c1ccc(Br)cc1 | 33 | 58 | 14
CC(C)(C)c1ccc(C(=O)Nc2nc(-c3ccccc3)cs2)cc1 | – | 27 | 2
O=C(Nc1nc(-c2ccccc2)cs1)c1ccc(Cl)c(Cl)c1 | 59 | 20 | 6
O=C(Nc1nc(-c2ccccc2)cs1)c1ccc([N+](=O)[O-])cc1 | 22 | 35 | 9
Cc1ccc(C(=O)Nc2nc(-c3ccccc3)cs2)cc1 | 36 | 66 | 13
O=C(Nc1nc(-c2ccccc2)cs1)c1ccc(Cl)cc1 | 18 | 63 | 15
